We go through eight compounds from ChEMBL document CHEMBL1147147 (J Med Chem, 2007).

Experiment [1] deals with Clostridium botulinum. As to the kind of experiment: Inhibition of botulinum neurotoxin serotype A light chain metalloprotease at 50 uM. In outline: (§1)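 Percent inhibition of BoNT/A light chain metalloprotease activity was measured at a single inhibitor concentration, by a method described in earlier work, in duplicate.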
Experiment [2] is described as follows: Inhibition of botulinum neurotoxin serotype A light chain metalloprotease. The arrangement: species or system Clostridium botulinum. In outline: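 Metalloprotease activity of the BoNT/A light chain was measured by a method described in earlier work. IC50 was derived from concentration-versus-inhibition plots using seven or nine concentrations per inhibitor, averaged from duplicate determinations.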

The subject of experiment [3] is Clostridium botulinum. As to the kind of experiment: Inhibition of botulinum neurotoxin serotype A light chain metalloprotease at 20 uM. Summed up: as §1

As usually defined, the inhibition is the relative decrease from the control value, in per cent. Read a high inhibition as a response far below the control. As to `COC(=O)CCC(C)[C@H]1CC[C@H]2[C@@H]3[C@H](OC(C)=O)C[C@@H]4C[C@H](OCCNCCNc5ccnc6cc(Cl)ccc56)CC[C@]4(C)[C@H]3CC(OC(C)=O)[C@]12C` (stereo partly specified), in the experiment with Clostridium botulinum [1], the inhibition stood at 62%.
The term IC50 denotes the point on the concentration scale where inhibition reaches its midpoint. With `COC(=O)CCC(C)[C@H]1CC[C@H]2[C@@H]3[C@H](OC(C)=O)C[C@@H]4C[C@@H](NCCNc5ccnc6cc(Cl)ccc56)CC[C@]4(C)[C@H]3C[C@H](OC(C)=O)[C@]12C` (stereo partly specified), the IC50 in experiment [2] was 17 µM. The same compound yielded an inhibition in the experiment on Clostridium botulinum [1] of 80%.
The compound `COC(=O)CCC(C)[C@H]1CC[C@H]2[C@@H]3[C@H](OC(C)=O)C[C@@H]4C[C@H](OCCNc5ccnc6cc(Cl)ccc56)CC[C@]4(C)[C@H]3CC(OC(C)=O)[C@]12C` (stereo partly specified) displayed an inhibition in the experiment on Clostridium botulinum [1] of 9%.
With `Clc1ccc2c(NCCCN(CCCNc3ccnc4cc(Cl)ccc34)CCCNc3ccnc4cc(Cl)ccc34)ccnc2c1`, in experiment [2], the IC50 came to 3.2 µM. The same compound yielded an inhibition in the experiment on Clostridium botulinum [3] of 67%.
`COC(=O)CCC(C)[C@H]1CC[C@H]2[C@@H]3[C@H](OC(C)=O)C[C@@H]4C[C@H](N)CC[C@]4(C)[C@H]3C[C@H](OC(C)=O)[C@]12C` (stereo partly specified) gave an inhibition in the experiment with Clostridium botulinum [1] of 13%.
Same read-out and setting: the figure for `Nc1ccnc2cc(Cl)ccc12` is 12%.
`COC(=O)CCC(C)[C@H]1CC[C@H]2[C@@H]3[C@H](OC(C)=O)C[C@@H]4C[C@H](NCCNc5ccnc6cc(Cl)ccc56)CC[C@]4(C)[C@H]3C[C@H](OC(C)=O)[C@]12C` (stereo partly specified): in experiment [2], the IC50 turned out to be 7 µM. Also, in the experiment on Clostridium botulinum [1], the inhibition came to 90%.
On to `COC(=O)CCC(C)[C@H]1CC[C@H]2[C@@H]3[C@H](OC(C)=O)C[C@@H]4C[C@H](OC(C)=O)CC[C@]4(C)[C@H]3C[C@H](OC(C)=O)[C@]12C` (stereo partly specified), for which the inhibition with Clostridium botulinum [1] was found to be 0%.
